Source: ChEMBL document CHEMBL1134739, “Synthesis, biological activity and comparative analysis of DNA binding affinities and human DNA topoisomerase I inhibitory activities of novel 12-alkoxy-benzo[c]phenanthridinium salts” (Bioorg Med Chem Lett, 2001)

Experiments:
Nucleic Acid [1] = experiment: Compound was tested for its binding affinity towards poly(AT); format: nucleic-acid assay
Outline: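 Double-stranded poly(dA-dT)·poly(dA-dT) concentration set using a molar extinction coefficient of 13,900 M^-1 cm^-1. Binding was followed by recording UV–vis spectra.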

Caov-3 cell line [2] = experiment: (§1) Compound was tested for cytotoxicity against CaOv3 human solid tumor cell line; format: functional
Outline: (§2)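 MTT assay: drugs added 24 h after plating at nine concentrations; cells grown 72 h with drug, then MTT (2.5 mg/mL solution in PBS) added for 3 h. Formazan dissolved in DMSO, absorbance read at 570 nm. IC50 taken from dose/inhibition curves.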

Nucleic Acid [3] = experiment: Compound was tested for its binding affinity towards calf thymus DNA; format: nucleic-acid assay; details: Bos taurus
Outline: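 Calf thymus DNA concentration set using a molar extinction coefficient of 13,200 M^-1 cm^-1. Binding was followed by recording UV–vis spectra.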

MCF7 [4] = experiment: (§3) Compound was tested for cytotoxicity against MCF-7 human solid tumor cell line; format: functional, cell-based; outline: as §2
HT-29 [5] = experiment: (§4) Compound was tested for cytotoxicity against HT-29 human solid tumor cell line; format: functional, cell-based; outline: as §2
Nucleic Acid [6] = experiment: Compound was tested for its binding affinity towards poly(GC); format: nucleic-acid assay
Outline: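 Double-stranded poly(dG-dC)·poly(dG-dC) concentration set using a molar extinction coefficient of 13,200 M^-1 cm^-1. Binding was followed by recording UV–vis spectra.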

A549 [7] = experiment: (§5) Compound was tested for cytotoxicity against A-549 human solid tumor cell line; format: functional, cell-based; outline: as §2
A549 [8] = experiment: as §5; format: functional
MCF7 [9] = experiment: as §3; format: functional
HT-29 [10] = experiment: as §4; format: functional
Caov-3 cell line [11] = experiment: Compound was tested for cytotoxicity against CaOv3 human solid tumor cell line; NA=Not active; format: functional, cell-based
Outline: (§6)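 MTT assay on adherent solid tumor lines. Drug added 24 h after plating at nine concentrations, then 72 h growth with drug. MTT (2.5 mg/mL solution in PBS) added for 3 h, medium aspirated, formazan dissolved in DMSO, absorbance read at 570 nm. IC50 taken from dose/inhibition curves.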

MCF7 [12] = experiment: Compound was tested for cytotoxicity against MCF-7 human solid tumor cell line; NA=Not active; format: functional, cell-based; outline: as §6
Caov-3 cell line [13] = experiment: as §1; format: functional, cell-based; outline: as §2

CCOc1cc2c3cc(OC)c(OC)cc3c[n+](C)c2c2cc(OC)c(OC)cc12
K (Nucleic Acid [1]): 2.5e+06 M⁻¹ | IC30 (Caov-3 cell line [2]): 500 nM | K (Nucleic Acid [3]): 250000 M⁻¹ | IC50 (MCF7 [4]): 2000 nM | IC30 (HT-29 [5]): 2000 nM | K (Nucleic Acid [6]): 100000 M⁻¹ | IC50 (A549 [7]): 80 nM

CCOc1cc2c3cc(OC)c(OC)cc3c(C)[n+](C)c2c2cc(OC)c(OC)cc12
IC30 (A549 [8]): 10000 nM | IC30 (MCF7 [9]): 1000 nM | K (Nucleic Acid [1]): 700000 M⁻¹ | IC30 (Caov-3 cell line [2]): 10000 nM | K (Nucleic Acid [3]): 700000 M⁻¹ | K (Nucleic Acid [6]): 50000 M⁻¹ | IC30 (HT-29 [10]): 9000 nM

CCOc1cc2c3cc(OC)c(OC)cc3c[n+](C)c2c2cc(OC)c(O)cc12.[I-]
K (Nucleic Acid [1]): 300000 M⁻¹ | IC50 (Caov-3 cell line [11]): Not Active | K (Nucleic Acid [3]): 250000 M⁻¹ | IC30 (HT-29 [5]): 5000 nM | K (Nucleic Acid [6]): 60000 M⁻¹ | IC50 (MCF7 [12]): Not Active

CCOc1cc2c3cc(OC)c(OC)cc3c[n+](C)c2c2cc(OC)c(OS(C)(=O)=O)cc12.CS(=O)(=O)[O-]
K (Nucleic Acid [1]): 50000 M⁻¹ | IC50 (Caov-3 cell line [11]): Not Active | K (Nucleic Acid [3]): 250000 M⁻¹ | K (Nucleic Acid [6]): 53000 M⁻¹ | IC50 (MCF7 [12]): Not Active | IC30 (HT-29 [10]): 1000 nM | IC50 (A549 [7]): 500 nM

COc1cc2c(ccc3c4cc(OC)c(OC)cc4c[n+](C)c23)cc1O [FAGARONINE]
K (Nucleic Acid [1]): 1e+06 M⁻¹ | K (Nucleic Acid [3]): 1e+06 M⁻¹ | IC50 (MCF7 [4]): 4000 nM | IC30 (HT-29 [5]): 9000 nM | K (Nucleic Acid [6]): 1.1e+06 M⁻¹ | IC50 (Caov-3 cell line [13]): 500 nM | IC50 (A549 [7]): 100 nM
